Test results: ChEMBL document CHEMBL1133534, “1,3-Diaryl-4,5,6,7-tetrahydro-2H-isoindole derivatives: a new series of potent and selective COX-2 inhibitors in which a sulfonyl group is not a structural requisite” (J Med Chem, 2000)

Assays:
Mus musculus [1] = species on record: Mus musculus; assay: (§1) Compound was evaluated for its effective dose to inhibit exudate PGE-2
In short: (§2)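 Mice given compound or vehicle orally 18 h after air-pouch induction; 1 h later 500 µL sterile 1% carrageenan injected into pouch; sacrifice 5 h after carrageenan. Pouch lavaged with 2 mL heparinized HBSS, kept on ice, PGE2 measured by EIA after solid-phase extraction. ED50 from 3 or 4 dose points, at least 8 mice/group.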

[2] = target: T1, Prostaglandin G/H synthase 1 (Mus musculus, UniProt P22437); assay: Inhibition against prostaglandin G/H synthase 1 from mouse resident macrophages
T1 sequence (P22437 whole entry): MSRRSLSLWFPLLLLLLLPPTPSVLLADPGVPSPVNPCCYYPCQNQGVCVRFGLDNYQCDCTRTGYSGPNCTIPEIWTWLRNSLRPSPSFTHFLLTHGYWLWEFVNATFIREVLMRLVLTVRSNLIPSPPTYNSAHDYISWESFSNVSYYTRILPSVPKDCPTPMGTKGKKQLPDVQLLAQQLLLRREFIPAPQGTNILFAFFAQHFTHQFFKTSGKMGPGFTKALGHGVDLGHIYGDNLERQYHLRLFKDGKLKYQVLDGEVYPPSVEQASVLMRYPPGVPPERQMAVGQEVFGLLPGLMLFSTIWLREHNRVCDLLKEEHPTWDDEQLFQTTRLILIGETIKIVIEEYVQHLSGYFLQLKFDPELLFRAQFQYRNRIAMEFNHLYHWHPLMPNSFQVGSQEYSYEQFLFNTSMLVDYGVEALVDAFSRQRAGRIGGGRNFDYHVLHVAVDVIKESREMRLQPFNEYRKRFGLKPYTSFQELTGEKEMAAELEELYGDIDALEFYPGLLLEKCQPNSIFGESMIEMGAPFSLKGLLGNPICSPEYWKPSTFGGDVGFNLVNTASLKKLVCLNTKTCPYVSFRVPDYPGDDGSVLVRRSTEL

Mus musculus [3] = species on record: Mus musculus; assay: (§3) Compound was evaluated for its effective dose to inhibit gastric PGE-2; format: tissue-based; conditions: Stomach
In short: (§4)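 Mice with air pouches (18 h old) were dosed orally with compound or vehicle. After 1 h, 500 µL sterile 1% carrageenan was injected into the pouch, and mice were killed 5 h later. Pouch lavage (heparinized HBSS) was cooled on ice, and PGE2 was measured by EIA after solid-phase extraction. Excised stomachs were rinsed and incubated 15 min in PBS, and supernatant PGE2 was measured by EIA. ED50 from 3 or 4 doses, at least 8 mice/group.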

[4] = target: T2, Prostaglandin G/H synthase 2 (Mus musculus, UniProt Q05769); assay: Inhibition against prostaglandin G/H synthase 2 from mouse resident macrophages
T2 sequence (Q05769 whole entry): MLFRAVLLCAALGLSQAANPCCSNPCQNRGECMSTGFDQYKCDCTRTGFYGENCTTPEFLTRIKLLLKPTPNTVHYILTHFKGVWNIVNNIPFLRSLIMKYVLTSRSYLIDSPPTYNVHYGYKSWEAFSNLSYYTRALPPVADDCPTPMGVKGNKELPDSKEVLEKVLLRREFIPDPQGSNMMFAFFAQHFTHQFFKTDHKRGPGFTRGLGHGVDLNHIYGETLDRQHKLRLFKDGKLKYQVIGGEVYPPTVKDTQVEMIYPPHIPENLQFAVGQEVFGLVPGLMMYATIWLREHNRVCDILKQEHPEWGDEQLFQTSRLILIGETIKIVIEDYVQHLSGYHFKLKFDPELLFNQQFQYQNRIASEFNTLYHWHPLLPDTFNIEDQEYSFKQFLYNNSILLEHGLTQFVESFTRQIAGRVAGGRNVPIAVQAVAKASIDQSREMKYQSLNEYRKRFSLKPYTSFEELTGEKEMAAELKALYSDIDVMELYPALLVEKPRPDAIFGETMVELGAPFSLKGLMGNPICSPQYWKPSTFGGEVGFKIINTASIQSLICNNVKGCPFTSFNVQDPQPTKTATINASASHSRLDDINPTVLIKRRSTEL

[5] = as §1; format: functional; conditions: Mus musculus; in short: as §2
[6] = as §3; format: functional; conditions: Mus musculus, Stomach; in short: as §4
[7] = Gastric toxicity of the compound.
In short: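 Male Swiss mice, fasted overnight with water, were dosed orally at 400 mg/kg or given vehicle, and killed by cervical dislocation 5 h later. The stomach was opened and mucosal damage scored blind from 0 (normal) to 5 (perforation). Mean ± SEM, 8 animals/group.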

Rattus norvegicus [8] = assay: Effective dose for inhibition of edema after oral administration (95% confidence limits); format: functional
In short: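 Adjuvant-induced arthritis in female Lewis rats, with oral dosing. Edema of the noninjected paw was read at day 21, 10 rats/group. ED50 was estimated by linear regression with 95% confidence limits.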

Rattus norvegicus [9] = assay: Effective dose for inhibition of edema of the non injected paw in rat
[10] = target: Prostaglandin G/H synthase 1 (Homo sapiens, UniProt P23219); assay: Tested in vitro for inhibition against Prostaglandin G/H synthase 1 in human blood
[11] = target: T3, Prostaglandin G/H synthase 2 (Homo sapiens, UniProt P35354)
T3 sequence (P35354 whole entry): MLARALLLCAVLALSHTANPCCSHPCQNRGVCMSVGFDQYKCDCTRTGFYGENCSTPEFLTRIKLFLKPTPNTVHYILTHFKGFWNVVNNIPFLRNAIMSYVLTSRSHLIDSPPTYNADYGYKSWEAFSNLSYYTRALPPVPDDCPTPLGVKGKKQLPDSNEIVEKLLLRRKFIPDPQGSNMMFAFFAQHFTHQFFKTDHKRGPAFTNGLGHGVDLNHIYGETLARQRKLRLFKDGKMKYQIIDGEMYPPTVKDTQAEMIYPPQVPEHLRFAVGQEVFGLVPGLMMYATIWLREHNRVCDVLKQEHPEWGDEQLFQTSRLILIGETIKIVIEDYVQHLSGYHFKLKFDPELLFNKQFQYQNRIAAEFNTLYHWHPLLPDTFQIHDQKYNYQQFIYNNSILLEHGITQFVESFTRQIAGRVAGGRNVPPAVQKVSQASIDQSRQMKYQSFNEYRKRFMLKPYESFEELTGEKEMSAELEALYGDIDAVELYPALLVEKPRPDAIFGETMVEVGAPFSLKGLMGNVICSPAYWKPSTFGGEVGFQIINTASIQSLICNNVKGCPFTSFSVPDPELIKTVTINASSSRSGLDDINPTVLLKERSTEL

Chain of Prostaglandin G/H synthase 1 (Homo sapiens, UniProt P23219) (P23219 whole entry): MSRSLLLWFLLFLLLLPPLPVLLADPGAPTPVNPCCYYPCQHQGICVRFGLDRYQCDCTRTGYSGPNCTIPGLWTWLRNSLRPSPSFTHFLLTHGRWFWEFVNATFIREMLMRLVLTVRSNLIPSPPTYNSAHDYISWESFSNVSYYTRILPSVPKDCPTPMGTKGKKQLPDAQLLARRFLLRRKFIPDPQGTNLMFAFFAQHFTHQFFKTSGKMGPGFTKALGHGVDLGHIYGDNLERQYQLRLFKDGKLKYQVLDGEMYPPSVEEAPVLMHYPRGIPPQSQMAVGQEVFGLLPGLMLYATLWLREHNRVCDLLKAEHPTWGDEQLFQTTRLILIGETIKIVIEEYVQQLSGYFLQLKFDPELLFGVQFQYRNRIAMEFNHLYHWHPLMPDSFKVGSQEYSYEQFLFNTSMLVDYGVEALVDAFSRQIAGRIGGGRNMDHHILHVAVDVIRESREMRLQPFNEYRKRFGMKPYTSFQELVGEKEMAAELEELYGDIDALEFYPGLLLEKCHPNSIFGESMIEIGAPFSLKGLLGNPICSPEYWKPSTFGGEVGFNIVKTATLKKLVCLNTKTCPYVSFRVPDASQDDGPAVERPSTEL

| SMILES | ED50 (Mus musculus [1]) | IC50 [2] | IC50 [4] | ED50 (Mus musculus [3]) | further results |
| --- | --- | --- | --- | --- | --- |
| Cc1ccc(-c2cc(C(F)(F)F)nn2-c2ccc(S(N)(=O)=O)cc2)cc1 [CELECOXIB] |  |  |  |  | ED50 [5]: 10 mg/kg; ED50 [6]: > 40 mg/kg; Gastric score [7]: 0.7; ED50 (Rattus norvegicus [8]): 0.32 mg/kg/day; ED50 (Rattus norvegicus [9]): 0.37 mg/kg/day |
| C1=CC2CCC1c1c(-c3ccccc3)[nH]c(-c3ccccc3)c12 |  | > 1000 nM | 35.6 nM |  |  |
| CC(=O)Nc1cc(-c2[nH]c(-c3ccc(F)c(NC(C)=O)c3)c3c2C2CCC3C2)ccc1F |  |  | > 100 nM |  |  |
| Fc1ccc(-c2[nH]c(-c3ccc(-n4ccnc4)cc3)c3c2CCCC3)cc1 |  | 500 nM | 42 nM |  |  |
| c1ccc(-c2sc(-c3ccccc3)c3ccccc23)cc1 |  | 1000 nM | 10.9 nM |  |  |
| CSc1ccc(-c2[nH]c(-c3ccc(SC)cc3)c3c2CCCC3)cc1 |  | 500 nM | 500 nM |  |  |
| Fc1ccc(-c2[nH]c(-c3ccc(F)cc3)c3c2C2CCC3CC2)cc1 | 3.5 mg/kg | 230 nM | 0.6 nM | > 20 mg/kg | IC50 [10]: 30000 nM; Gastric score [7]: 0.3; IC50 [11]: 0.12 nM; ED50 (Rattus norvegicus [8]): 0.15 mg/kg/day |
| c1ccc(-c2cn3c(c2-c2ccccc2)CCC3)cc1 |  | 2500 nM | 28.7 nM |  |  |
| CS(=O)(=O)c1ccc(-c2[nH]c(-c3ccc(S(C)(=O)=O)cc3)c3c2C2CCC3C2)cc1 |  |  | > 10000 nM |  |  |

Now from value to compound, other results behind:

| ED50 (Mus musculus [1]) | IC50 [2] | IC50 [4] | SMILES | ED50 (Mus musculus [3]) | further results |
| --- | --- | --- | --- | --- | --- |
| 20 mg/kg | 100 nM | 1.5 nM | c1ccc(-c2[nH]c(-c3ccccc3)c3c2CCCC3)cc1 | 50 mg/kg |  |
|  |  | > 100 nM | Clc1cc2c(cc1Cl)C(c1ccccc1)NC2c1ccccc1 (stereo unspecified) |  |  |
|  |  | > 100 nM | O=C(O)Cn1c(-c2ccccc2)c2c(c1-c1ccccc1)CCCC2 |  |  |
|  | 1000 nM | 3.1 nM | CC1Cc2c(-c3ccccc3)[nH]c(-c3ccccc3)c2CC1C (stereo unspecified) |  |  |
|  |  | > 1000 nM | Cn1c(-c2ccccc2)c2c(c1-c1ccccc1)CCCC2 |  |  |
|  | > 1000 nM | 500 nM | CS(=O)(=O)Nn1c(-c2ccccc2)c2c(c1-c1ccccc1)CCCC2 |  |  |
|  |  | > 100 nM | c1ccc(CN2Cc3c(-c4ccccc4)[nH]c(-c4ccccc4)c3C2)cc1 |  |  |
| > 40 mg/kg | 250 nM | 1.6 nM | c1ccc(-c2[nH]c(-c3ccccc3)c3c2C2CCC3CC2)cc1 | > 40 mg/kg |  |
| 20 mg/kg | 250 nM |  | c1ccc(-c2[nH]c(-c3ccccc3)c3c2CCC3)cc1 | 10 mg/kg |  |
| 20 mg/kg | > 5000 nM | 5 nM | Clc1ccc(-c2[nH]c(-c3ccc(Cl)cc3)c3c2CCCC3)cc1 | > 80 mg/kg |  |
| 100 mg/kg | > 2500 nM |  | c1ccc([C@H]2N[C@H](c3ccccc3)c3ccccc32)cc1 | 100 mg/kg |  |
